Published values pooled from the literature.
Protocols differ between the studies behind these lines.
Target: Histamine H2 receptor (HRH2, Homo sapiens, UniProt P25021)

| SMILES | read-out | action | technique | tested at | notes | measurement | value |
| --- | --- | --- | --- | --- | --- | --- | --- |
| N#Cc1ccc(Nc2ccc3[nH]c(=O)[nH]c3c2)c(Cl)c1 | cell-free assay |  |  | 10 µM |  | inhibition | 2.26% |
| CCN(Cc1ccccc1C(F)(F)F)C(=O)C1CCN(S(=O)(=O)c2ccc3[nH]ncc3c2)CC1 | ligand displacement |  | radioligand | 10 µM |  | inhibition | 5% |
| N=C(NCCCCCCCCCCCCN)NCCCc1c[nH]cn1 | GTPγS binding | agonist | radiometric |  | cell membranes | Emax | 66% |
| O=C1N=C(N2CCCCN2)S/C1=C\c1ccc(F)cc1O | ligand displacement |  | radioligand | 10 µM |  | inhibition | < 10% |
| Cc1nc(N)sc1CCCNC(=N)NCCCCCCCCNC(=N)NCCCc1sc(N)nc1C | GTPγS binding | agonist | radiometric |  | cell membranes | Emax | 52% |
| CCN(CC)c1ccc(C2Nc3ccc(C(=O)c4ccccc4)cc3NC3=C2C(=O)CC(C)(C)C3)cc1 (stereo not drawn) | ligand displacement |  | radioligand | 10 µM |  | inhibition | 38% |
| COCCOc1nc(-c2ccc(Cl)nc2)nc2c1CN(C(=O)c1ncn3ccccc13)CC2 | ligand displacement |  |  | 10 µM |  | inhibition | -0.24% |
| O=C(c1ccc(Cl)cc1)N(Cc1ccccc1)C1CCCCC1 | cell-free assay |  |  | 10 µM |  | inhibition | -27.3% |
| N#Cc1cc(Cn2c(N3CCCC3)nc3ccccc32)ccc1F | ligand displacement |  |  | 10 µM |  | inhibition | 64.1% |
| O=C(Nc1ccc(S(=O)(=O)N2CCC(Cl)CC2)cc1)c1ccc([N+](=O)[O-])o1 | ligand displacement |  | radioligand | 10 µM |  | inhibition | 10% |
| O=C(c1ccc(F)cc1)N(Cc1ccccc1)C1CCCCC1 | cell-free assay |  |  | 10 µM |  | inhibition | -3% |
| CCCNc1nc2ccccc2n1Cc1ccc(Cl)cc1 | ligand displacement |  |  | 10 µM |  | inhibition | 83.3% |
